Test results reported in PubChem BioAssay AID504519 (The Scripps Research Institute Molecular Screening Center, 2011).
Active and inactive are the calls of the source.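 How the source made its calls: active means labelling ratio, compound over solvent, at most 0.5 for PAFAH2 while all off-target serine hydrolases stay above 0.5; inactive means the rest.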

Tests used:
Assay in all cases: proteome-wide serine hydrolase selectivity in cells, late-stage follow-up, selectivity assay for PAFAH2 inhibitor project, LC-MS, SILAC, BW5147 murine T cells (AID 504519)
LYPLA2 = settings: SILAC ABPP LC-MS/MS ratio, stronger effect = lower value
Procedure, shortened: (§1)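 Material: murine T-cell hybridoma line derived from BW5147, SILAC-labeled (light or heavy). Buffer or medium: SILAC RPMI, light or heavy. Doses: compound (light cells) versus DMSO (heavy cells). Technique: MudPIT LC/LC-MS/MS after biotin enrichment. Evaluation: Per-protein light/heavy peptide intensity ratio, 1 meaning no inhibition. Controls: heavy DMSO-treated cells as reference.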

LYPLA3 = settings: SILAC ABPP LC-MS/MS ratio, stronger effect = lower value
Procedure, shortened: as §1

SERHL = settings: SILAC ABPP LC-MS/MS ratio, stronger effect = lower value
Procedure, shortened: as §1

FAM108A = settings: SILAC ABPP LC-MS/MS ratio, stronger effect = lower value
Procedure, shortened: as §1

ABHD10 = settings: SILAC ABPP LC-MS/MS ratio, stronger effect = lower value
Procedure, shortened: as §1

PAFAH1B3 = settings: SILAC ABPP LC-MS/MS ratio, stronger effect = lower value
Procedure, shortened: as §1

FASN = settings: SILAC ABPP LC-MS/MS ratio, stronger effect = lower value
Procedure, shortened: as §1

SIAE = settings: SILAC ABPP LC-MS/MS ratio, stronger effect = lower value
Procedure, shortened: as §1

ABHD6 = settings: SILAC ABPP LC-MS/MS ratio, stronger effect = lower value
Procedure, shortened: as §1

PNPLA6 = settings: SILAC ABPP LC-MS/MS ratio, stronger effect = lower value
Procedure, shortened: as §1

FAM108B1 = settings: SILAC ABPP LC-MS/MS ratio, stronger effect = lower value
Procedure, shortened: as §1

PARL = settings: SILAC ABPP LC-MS/MS ratio, stronger effect = lower value
Procedure, shortened: as §1

PPME1 = settings: SILAC ABPP LC-MS/MS ratio, stronger effect = lower value
Procedure, shortened: as §1

ABHD12 = settings: SILAC ABPP LC-MS/MS ratio, stronger effect = lower value
Procedure, shortened: as §1

PREPL = settings: SILAC ABPP LC-MS/MS ratio, stronger effect = lower value
Procedure, shortened: as §1

ACOT7 = settings: SILAC ABPP LC-MS/MS ratio, stronger effect = lower value
Procedure, shortened: as §1

BAT5 = settings: SILAC ABPP LC-MS/MS ratio, stronger effect = lower value
Procedure, shortened: as §1

LACTB = settings: SILAC ABPP LC-MS/MS ratio, stronger effect = lower value
Procedure, shortened: as §1

ABHD11 = settings: SILAC ABPP LC-MS/MS ratio, stronger effect = lower value
Procedure, shortened: as §1

ACOT2 = settings: SILAC ABPP LC-MS/MS ratio, stronger effect = lower value
Procedure, shortened: as §1

[1] = biological target: Prolyl endopeptidase (Mus musculus) (UniProt Q9QUR6); settings: SILAC ABPP LC-MS/MS ratio, PREP, stronger effect = lower value
Prolyl endopeptidase (Mus musculus), sequence (Q9QUR6 whole entry, looked up): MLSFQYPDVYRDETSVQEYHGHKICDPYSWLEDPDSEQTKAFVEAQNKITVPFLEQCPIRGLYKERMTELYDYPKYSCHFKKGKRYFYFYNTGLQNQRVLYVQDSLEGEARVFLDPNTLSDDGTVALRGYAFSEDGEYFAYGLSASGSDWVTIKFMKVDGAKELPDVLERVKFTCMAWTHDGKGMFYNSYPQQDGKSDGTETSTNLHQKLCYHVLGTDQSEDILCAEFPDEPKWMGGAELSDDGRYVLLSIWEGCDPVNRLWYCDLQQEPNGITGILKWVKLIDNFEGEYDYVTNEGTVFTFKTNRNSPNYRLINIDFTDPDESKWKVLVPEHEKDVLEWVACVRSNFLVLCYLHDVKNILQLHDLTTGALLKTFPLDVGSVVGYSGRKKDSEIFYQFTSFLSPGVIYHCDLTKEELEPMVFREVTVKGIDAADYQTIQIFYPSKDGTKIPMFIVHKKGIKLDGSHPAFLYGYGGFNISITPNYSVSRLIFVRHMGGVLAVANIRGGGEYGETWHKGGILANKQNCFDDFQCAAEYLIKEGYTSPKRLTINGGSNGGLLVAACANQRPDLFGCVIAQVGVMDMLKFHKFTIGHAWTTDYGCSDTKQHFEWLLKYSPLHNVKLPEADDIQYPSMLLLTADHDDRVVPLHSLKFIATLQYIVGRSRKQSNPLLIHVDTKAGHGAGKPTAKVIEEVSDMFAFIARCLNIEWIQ
Procedure, shortened: as §1

LIPA = settings: SILAC ABPP LC-MS/MS ratio, stronger effect = lower value
Procedure, shortened: as §1

PAFAH1B2 = settings: SILAC ABPP LC-MS/MS ratio, stronger effect = lower value
Procedure, shortened: as §1

PRCP = settings: SILAC ABPP LC-MS/MS ratio, stronger effect = lower value
Procedure, shortened: as §1

DPP7 = settings: SILAC ABPP LC-MS/MS ratio, stronger effect = lower value
Procedure, shortened: as §1

APEH = settings: SILAC ABPP LC-MS/MS ratio, stronger effect = lower value
Procedure, shortened: as §1

DPP9 = settings: SILAC ABPP LC-MS/MS ratio, stronger effect = lower value
Procedure, shortened: as §1

PNPLA7 = settings: SILAC ABPP LC-MS/MS ratio, stronger effect = lower value
Procedure, shortened: as §1

DDHD1 = settings: SILAC ABPP LC-MS/MS ratio, stronger effect = lower value
Procedure, shortened: as §1

FAAH = settings: SILAC ABPP LC-MS/MS ratio, stronger effect = lower value
Procedure, shortened: as §1

PLA2G6 = settings: SILAC ABPP LC-MS/MS ratio, stronger effect = lower value
Procedure, shortened: as §1

FAM108C = settings: SILAC ABPP LC-MS/MS ratio, stronger effect = lower value
Procedure, shortened: as §1

CTSA = settings: SILAC ABPP LC-MS/MS ratio, stronger effect = lower value
Procedure, shortened: as §1

ACOT1 = settings: SILAC ABPP LC-MS/MS ratio, stronger effect = lower value
Procedure, shortened: as §1

DPP4 = settings: SILAC ABPP LC-MS/MS ratio, stronger effect = lower value
Procedure, shortened: as §1

IAH1 = settings: SILAC ABPP LC-MS/MS ratio, stronger effect = lower value
Procedure, shortened: as §1

AADACL1 = settings: SILAC ABPP LC-MS/MS ratio, stronger effect = lower value
Procedure, shortened: as §1

ESD = settings: SILAC ABPP LC-MS/MS ratio, stronger effect = lower value
Procedure, shortened: as §1

DPP8 = settings: SILAC ABPP LC-MS/MS ratio, stronger effect = lower value
Procedure, shortened: as §1

ABHD13 = settings: SILAC ABPP LC-MS/MS ratio, stronger effect = lower value
Procedure, shortened: as §1

[2] = biological target: Platelet-activating factor acetylhydrolase 2, cytoplasmic (Mus musculus) (UniProt Q8VDG7); settings: SILAC ABPP LC-MS/MS ratio, PAFAH2, stronger effect = lower value
Platelet-activating factor acetylhydrolase 2, cytoplasmic (Mus musculus), sequence (Q8VDG7 whole entry, looked up): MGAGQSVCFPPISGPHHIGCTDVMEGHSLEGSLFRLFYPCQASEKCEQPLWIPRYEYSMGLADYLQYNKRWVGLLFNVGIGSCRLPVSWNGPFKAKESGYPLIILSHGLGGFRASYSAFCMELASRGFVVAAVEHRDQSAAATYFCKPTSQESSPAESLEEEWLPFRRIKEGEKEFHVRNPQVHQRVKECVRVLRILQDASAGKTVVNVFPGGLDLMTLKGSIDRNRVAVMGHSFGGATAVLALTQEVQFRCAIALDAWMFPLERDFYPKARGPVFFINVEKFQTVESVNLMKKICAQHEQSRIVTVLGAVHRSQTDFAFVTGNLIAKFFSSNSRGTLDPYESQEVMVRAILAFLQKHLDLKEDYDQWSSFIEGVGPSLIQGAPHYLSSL
Procedure, shortened: as §1

LYPLA1 = settings: SILAC ABPP LC-MS/MS ratio, stronger effect = lower value
Procedure, shortened: as §1

With `O=C(N1CCCC1)n1ncc(-c2ccc(-c3ccccc3)cc2)n1` the SILAC ratio inhibitor/DMSO (LYPLA2) was 1.4 (inactive), the SILAC ratio inhibitor/DMSO (LYPLA3) was 1.3 (inactive) and the SILAC ratio inhibitor/DMSO (SERHL) was 1.1 (inactive). The SILAC ratio inhibitor/DMSO (FAM108A) was 1.1 (inactive), the SILAC ratio inhibitor/DMSO (ABHD10) was 1.4 (inactive) and the SILAC ratio inhibitor/DMSO (PAFAH1B3) was 1.3 (inactive). The SILAC ratio inhibitor/DMSO (FASN) was 1.3 (inactive), the SILAC ratio inhibitor/DMSO (SIAE) was 1.3 (inactive) and the SILAC ratio inhibitor/DMSO (ABHD6) was 0.59 (inactive). For the same compound, the SILAC ratio inhibitor/DMSO (PNPLA6) was 1.6 (inactive), the SILAC ratio inhibitor/DMSO (FAM108B1) was 1.2 (inactive) and the SILAC ratio inhibitor/DMSO (PARL) was 1.2 (inactive). For the same compound, the SILAC ratio inhibitor/DMSO (PPME1) was 1.2 (inactive), the SILAC ratio inhibitor/DMSO (ABHD12) was 1.3 (inactive) and the SILAC ratio inhibitor/DMSO (PREPL) was 1.3 (inactive). For the same compound, the SILAC ratio inhibitor/DMSO (ACOT7) was 1.2 (inactive), the SILAC ratio inhibitor/DMSO (BAT5) was 1.3 (inactive) and the SILAC ratio inhibitor/DMSO (LACTB) was 1.3 (inactive). The SILAC ratio inhibitor/DMSO (ABHD11) was 1.4 (inactive), the SILAC ratio inhibitor/DMSO (ACOT2) was 1.2 (inactive) and the SILAC ratio inhibitor/DMSO [1] was 1.3 (inactive). For the same compound, the SILAC ratio inhibitor/DMSO (LIPA) was 1.6 (inactive), the SILAC ratio inhibitor/DMSO (PAFAH1B2) was 1.2 (inactive) and the SILAC ratio inhibitor/DMSO (PRCP) was 1.4 (inactive). The SILAC ratio inhibitor/DMSO (DPP7) was 1.2 (inactive), the SILAC ratio inhibitor/DMSO (APEH) was 1 (inactive) and the SILAC ratio inhibitor/DMSO (DPP9) was 1.3 (inactive). The SILAC ratio inhibitor/DMSO (PNPLA7) was 1.6 (inactive), the SILAC ratio inhibitor/DMSO (DDHD1) was 1.4 (inactive) and the SILAC ratio inhibitor/DMSO (FAAH) was 1.3 (inactive). The SILAC ratio inhibitor/DMSO (PLA2G6) was 0.91 (inactive), the SILAC ratio inhibitor/DMSO (FAM108C) was 1.3 (inactive) and the SILAC ratio inhibitor/DMSO (CTSA) was 1.1 (inactive). For the same compound, the SILAC ratio inhibitor/DMSO (ACOT1) was 1.2 (inactive), the SILAC ratio inhibitor/DMSO (DPP4) was 1.2 (inactive) and the SILAC ratio inhibitor/DMSO (IAH1) was 1.2 (inactive). The SILAC ratio inhibitor/DMSO (AADACL1) was 1.3 (inactive), the SILAC ratio inhibitor/DMSO (ESD) was 1 (inactive) and the SILAC ratio inhibitor/DMSO (DPP8) was 1.3 (inactive). For the same compound, the SILAC ratio inhibitor/DMSO (ABHD13) was 1.2 (inactive), the SILAC ratio inhibitor/DMSO [2] was 0 and the SILAC ratio inhibitor/DMSO (LYPLA1) was 1.3 (inactive).
